Measurements from different studies.
Each line is one published result; the experiments were not run side by side.
Target: Alpha-2A adrenergic receptor (ADRA2A, Homo sapiens, UniProt P08913)
Residues used in one study (P08913 1-465): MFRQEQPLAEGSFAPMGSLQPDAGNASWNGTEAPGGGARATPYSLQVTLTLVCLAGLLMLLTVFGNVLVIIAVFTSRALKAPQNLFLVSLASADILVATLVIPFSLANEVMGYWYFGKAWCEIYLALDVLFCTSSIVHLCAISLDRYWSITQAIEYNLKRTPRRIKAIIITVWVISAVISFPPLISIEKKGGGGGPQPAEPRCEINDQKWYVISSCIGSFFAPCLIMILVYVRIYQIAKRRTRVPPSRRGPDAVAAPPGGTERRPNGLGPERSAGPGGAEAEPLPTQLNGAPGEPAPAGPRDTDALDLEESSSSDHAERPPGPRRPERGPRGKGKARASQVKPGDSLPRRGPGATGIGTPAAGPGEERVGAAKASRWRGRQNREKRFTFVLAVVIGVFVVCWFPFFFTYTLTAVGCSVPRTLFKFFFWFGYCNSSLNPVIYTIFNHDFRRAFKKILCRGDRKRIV

`COCc1c(-c2cc3cc(C)cc(OC)c3s2)c2c(N)ncnn2c1CN1CCNC(=O)C1` gave an inhibition of 26% (ligand displacement, radioligand; 10 µM).
The inhibition of `COc1ccc(S(=O)(=O)N2CCCCC2)cc1C` is reported as under 30% (ligand displacement, radioligand; 10 µM).
`CC(C)Cn1cnc2c(N)nc3ccccc3c21` has an inhibition of 58% (ligand displacement, radioligand; 10 µM).
`CC(C)N1CCC[C@H]1CNC(=O)c1cn(C2CCCC2)c(=O)c2c1c1ccccc1n2C` gave an inhibition of 37% (ligand displacement, radioligand; 10 µM).
For `O=C(Nc1cccnn1)N1CCN([C@@H]2CCOc3cc(C(F)(F)F)ccc32)CC1`, the inhibition was 7% (ligand displacement; 20 µM).
The inhibition of `Cc1c(N2CCNCC2)nc2ccc(Br)cc2c1C(=O)NC[C@H](CCC(=O)O)c1ccccc1Cl` is reported as 65% (ligand displacement; 10 µM).
`Clc1ccc2c(C3CCN(CCc4c[nH]c5ccccc45)CC3)c[nH]c2c1` gave an inhibition of 82% (ligand displacement, radioligand; 10 µM).
For `N#CC1(c2ccccn2)CCN(Cc2cc(C(=O)O)c(=O)n3ccccc23)CC1`, the inhibition was -25.7% (cell-free assay; 10 µM).
With `Nc1ncc(-c2nc(N3CCOCC3)nc(N3CCOCC3)n2)c(C(F)F)n1` the remaining signal was 114% (cell-free assay, radioligand; 10 µM).
